Test results: ChEMBL document CHEMBL1145429, “Enaminone amides as novel orally active GABAA receptor modulators” (J Med Chem, 2007)
Activity calls are given as the source filed them. No cut-off for these calls is given here.

What was measured:
Mus musculus [1] = assay: Anticonvulsant activity against pentylenetetrazole-induced seizures in non-Swiss Albino mouse at 50 mg/kg, ip; format: functional, organism-based; parameters: dose 50 mg/kg
Rattus norvegicus [2] = species: Rattus norvegicus; assay: (§1) Displacement of [35S]TBPS from GABAA receptor in Sprague-Dawley rat cortex membrane; format: cell membranes
[3] = as §1; format: cell membranes
Mus musculus [4] = assay: Induction of loss of righting reflex in non-Swiss Albino mouse at 50 mg/kg, ip after 40 mins; format: functional, organism-based; parameters: dose 50 mg/kg
How it was run: (§2)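 Male NSA mice were dosed at 50 mg/kg ip or po in PEG 400 and then placed on their backs. Animals staying on their backs for more than 1 min were scored as having lost the righting reflex.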

Rattus norvegicus [5] = species: Rattus norvegicus; assay: Enhancement of [3H]muscimol binding to BZ-site of GABAA receptor in Sprague-Dawley rat cortex membrane; format: cell membranes
[6] = Enhancement of [3H]flunitrazepam binding to BZ-site of GABAA receptor in Sprague-Dawley rat cortex membrane; format: cell membranes
How it was run: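 Conditions and membrane preparation match the TBPS assay, except that GABA was 1 µM. Sites were labelled with 0.2 nM [3H]flunitrazepam, and nonspecific binding was defined with 1 µM clonazepam.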

Mus musculus [7] = assay: Suppression of locomotor activity in non-Swiss Albino mouse at 50 mg/kg, po; format: functional, organism-based; parameters: dose 50 mg/kg
How it was run: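 Male NSA mice, either nonhabituated or habituated (30 min in the chamber on 3 consecutive days), were given compound in PEG 400 or vehicle and immediately placed in an activity chamber. Horizontal beam breaks were recorded every 5 min, over 1 h for habituated mice. Activity was taken as total distance traveled (cm), with testing between 9 a.m. and 2 p.m.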

Mus musculus [8] = assay: Induction of loss of righting reflex in non-Swiss Albino mouse at 50 mg/kg, po; format: functional, organism-based; parameters: dose 50 mg/kg; how it was run: as §2
Rattus norvegicus [9] = species: Rattus norvegicus; assay: Displacement of [3H]flunitrazepam from BZ-site of GABAA receptor in Sprague-Dawley rat cortex membrane; format: cell membranes
How it was run: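 P2 membrane pellet (sucrose homogenate spun 1000g then 9000g), resuspended in 50 mM Na/K phosphate pH 7.4 with 200 mM NaCl. Incubated with 0.2 nM [3H]flunitrazepam, 1 µM GABA and test drug in DMSO (≤1%) for 90 min at 25 °C. Nonspecific binding defined with 1 µM clonazepam. Filtration, scintillation counting; nonlinear regression fit.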

Mus musculus [10] = assay: CNS toxicity by rotarod test in non-Swiss Albino mouse at 50 mg/kg, po; format: organism-based; parameters: dose 50 mg/kg, route oral; details: in vivo
How it was run: (§3)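 Mice were dosed orally and scored on the rotarod for CNS depressant potential. TD50, the dose causing behavioral toxicity in half the animals, was calculated from each dose-response function by the Litchfield-Wilcoxon method.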

[11] = Therapeutic index, ratio of light-dark MED to TD50 by rotarod test in non-Swiss Albino mouse at 3 mg/kg, po; format: organism-based; parameters: dose 3 mg/kg, route oral; details: in vivo, read-out: TI
How it was run: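 The index was calculated as […]. Both were measured in male NSA mice given oral doses. TD50 was derived by the Litchfield-Wilcoxon method, and light-dark time was recorded over a 3 min session 30 min after dosing.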

Mus musculus [12] = assay: CNS toxicity by rotarod test in non-Swiss Albino mouse at 3 mg/kg, po; format: organism-based; parameters: dose 3 mg/kg, route oral; details: in vivo; how it was run: as §3
Mus musculus [13] = assay: Anxiolytic activity in non-Swiss Albino mouse assessed as reduction of time spent in dark at 3 mg/kg, po; format: functional, organism-based; parameters: dose 3 mg/kg
How it was run: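 Male NSA mice (25-30 g) were dosed po 30 min before a 3 min session in a light-dark box: a black compartment lit with red light and an illuminated white compartment, joined by a floor-level hole. Time spent in each compartment was recorded. Vehicle was 3:1 PEG 400/5% dextrose in water.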

[14] = biological target: GABA-A receptor; alpha-1/beta-2/gamma-2 (Homo sapiens) (UniProt P14867+P47870+P18507); assay: Activity at human GABAA alpha-1-beta-2-gamma-2L expressed in Xenopus oocytes assessed as potentiation of GABA currents in absence of GABA at 10 uM; format: cell-based; details: Oocyte

CC(C)(C)NC(=O)/C(=C\Nc1ccc(Cl)cc1)C(=O)c1ccccc1Cl
Activity (Mus musculus [1]): inactive
Imax (Rattus norvegicus [2]): 100%
IC50 [3]: 3000 nM

O=C(NC1CC1)/C(=C\Nc1ccc(Cl)cc1)C(=O)c1ccccc1Cl
Activity (Mus musculus [4]): Active
Activity (Mus musculus [1]): inactive
Imax (Rattus norvegicus [2]): 92%
IC50 [3]: 30 nM

CCC(C)NC(=O)/C(=C\Nc1ccc(Cl)cc1)C(=O)c1ccccc1Cl (stereo unspecified)
Activity (Mus musculus [4]): Active
Activity (Mus musculus [1]): inactive
Imax (Rattus norvegicus [2]): 86%
IC50 [3]: 20 nM

CCOC(=O)/C(=C\Nc1ccc(F)cc1)C(=O)c1cccc(Cl)c1
Imax (Rattus norvegicus [2]): 90%
IC50 [3]: 900 nM

CC(C)C(C)NC(=O)/C(=C\Nc1ccc(Cl)cc1)C(=O)c1ccccc1Cl (stereo unspecified)
Activity (Mus musculus [1]): inactive
Imax (Rattus norvegicus [2]): 94%
IC50 [3]: 400 nM

C#Cc1ccc(N/C=C(\C(=O)NCCC)C(=O)c2ccccc2Cl)cc1
Activity (Rattus norvegicus [5]): Active
EC50 [6]: 60 nM

CCOC(=O)/C(=C\Nc1ccc(Cl)cc1)C(=O)c1ccccc1Cl
Activity (Mus musculus [4]): Active
Activity (Mus musculus [7]): inactive
Imax (Rattus norvegicus [2]): 95%
IC50 [3]: 90 nM
Activity (Mus musculus [8]): inactive

O=C1CN=C(c2ccccc2Cl)c2cc([N+](=O)[O-])ccc2N1
Activity (Rattus norvegicus [9]): Dose-dependent effect

CCOC(=O)/C(=C\Nc1ccc(F)cc1)C(=O)c1ccc(Cl)cc1
Imax (Rattus norvegicus [2]): 100%
IC50 [3]: 490 nM

CCNC(=O)/C(=C\Nc1ccc(Cl)cc1)C(=O)c1ccccc1Cl
Activity (Mus musculus [4]): Active
Activity (Mus musculus [1]): inactive
Activity (Mus musculus [10]): Non-toxic
Imax (Rattus norvegicus [2]): 82%
IC50 [3]: 50 nM
Activity (Mus musculus [8]): inactive

CCC(CC)NC(=O)/C(=C\Nc1ccc(Cl)cc1)C(=O)c1ccccc1Cl
Activity (Mus musculus [1]): inactive
Imax (Rattus norvegicus [2]): 86%
IC50 [3]: 80 nM

CCOC(=O)/C(=C\Nc1ccc(C(C)C)cc1)C(=O)c1ccccc1Cl
Imax (Rattus norvegicus [2]): 94%
IC50 [3]: 360 nM

CCOC(=O)/C(=C\Nc1ccccc1Cl)C(=O)c1ccccc1Cl
Imax (Rattus norvegicus [2]): 100%
IC50 [3]: 700 nM

C#Cc1ccc(N/C=C(\C(=O)OCC)C(=O)c2ccccc2Cl)cc1
Activity (Rattus norvegicus [5]): Active
EC50 [6]: 6 nM
Imax (Rattus norvegicus [2]): 100%
IC50 [3]: 8 nM

O=C(NC1CCC1)/C(=C\Nc1ccc(Cl)cc1)C(=O)c1ccccc1Cl
Activity (Mus musculus [4]): Active
Activity (Mus musculus [1]): inactive
Imax (Rattus norvegicus [2]): 88%
IC50 [3]: 7 nM

CCOC(=O)/C(=C\Nc1ccc(F)cc1)C(=O)c1cc(F)c(Cl)cc1Cl
Imax (Rattus norvegicus [2]): 87%
IC50 [3]: 130 nM

CNC(=O)/C(=C\Nc1ccc(Cl)cc1)C(=O)c1ccccc1Cl
Activity (Mus musculus [1]): inactive
Imax (Rattus norvegicus [2]): 74%
IC50 [3]: 160 nM

CCOC(=O)/C(=C\Nc1ccc(F)cc1)C(=O)c1ccccc1Cl
Imax (Rattus norvegicus [2]): 93%
IC50 [3]: 300 nM

NC(=O)/C(=C\Nc1ccc(Cl)cc1)C(=O)c1ccccc1Cl
Activity (Mus musculus [1]): inactive
Imax (Rattus norvegicus [2]): 40%

CCOC(=O)/C(=C\Nc1cccc(Cl)c1)C(=O)c1ccccc1Cl
Imax (Rattus norvegicus [2]): 100%
IC50 [3]: 600 nM

CC(C)NC(=O)/C(=C\Nc1ccc(Cl)cc1)C(=O)c1ccccc1Cl
Activity (Mus musculus [4]): Active
Activity (Mus musculus [1]): inactive
selectivity ratio [11]: > 10
Activity (Mus musculus [12]): Non-toxic
Activity (Mus musculus [13]): Active
Imax (Rattus norvegicus [2]): 80%
IC50 [3]: 40 nM
Activity [14]: inactive

CCOC(=O)/C(=C\Nc1ccc(C)cc1)C(=O)c1ccccc1Cl
Imax (Rattus norvegicus [2]): 93%
IC50 [3]: 450 nM

CCCNC(=O)/C(=C\Nc1ccc(Cl)cc1)C(=O)c1ccccc1Cl
Activity (Mus musculus [4]): Active
Activity (Mus musculus [1]): inactive
Imax (Rattus norvegicus [2]): 90%
IC50 [3]: 45 nM
Activity (Mus musculus [8]): inactive

O=C(NC1CCCC1)/C(=C\Nc1ccc(Cl)cc1)C(=O)c1ccccc1Cl
Activity (Mus musculus [1]): inactive
Imax (Rattus norvegicus [2]): 88%
IC50 [3]: 30 nM
